Consider 34 compounds from ChEMBL document CHEMBL1124654, “Synthesis and investigation of effects of 2-[4- [[(arylamino)carbonyl]amino]phenoxy]-2-methylpropionic acids on the affinity of hemoglobin for oxygen: structure-activity relationships” (1989).

What all share (type): functional
The species named for test [1] is Homo sapiens. As to the kind of experiment: Ability of 1 mM to reduce affinity of hemoglobin for oxygen is assessed from 50% partial pressure of oxygen in membrane free hemoglobin solution. An outline of the steps: (§1)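 Membrane-free hemoglobin: erythrocytes washed five times in 0.15 M NaCl, lysed in 5 volumes of water, filtered through paper and then down to 0.22 µm. Compound dissolved in 0.1 M HEPES, pH 7.4, hemoglobin added to a final 12.5 ± 0.5 µM, incubated 30 min at 37 °C. P50 taken from the O2-dissociation curve. Initial screen at 1 mM in duplicate.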

The target in test [2] is Hemoglobin HbA (Homo sapiens) (UniProt P69905+P68871). The experiment in a line: Ratio of effect of compound on affinity of hemoglobin for oxygen to that of control. An outline of the steps:
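Mean P50 with compound divided by mean P50 of the respective controls. P50 measured from O2-dissociation curves at 37 °C after 30 min in 0.1 M HEPES, pH 7.4, with hemoglobin at 12.5 ± 0.5 µM, in intact red cells or membrane-free hemoglobin.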

The species named for test [3] is Homo sapiens. The experiment in a line: Ability of 1 mM compound to reduce affinity of hemoglobin for oxygen is assessed from 50% partial pressure of oxygen in intact red cells. An outline of the steps: (§2)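 Intact red cells: 30-µL aliquots of fresh heparinized normal whole blood added to 5 mL of compound diluted in 0.1 M HEPES, pH 7.4; final hemoglobin 12.5 ± 0.5 µM by spectrophotometry. Equilibrated 30 min at 37 °C, then oxygenated in the instrument chamber. P50 (mmHg PO2 at 50% deoxygenation) read from the O2-dissociation curve. Initial screen at 1 mM in duplicate.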

The species entered for test [4] is Homo sapiens. As to the kind of experiment: Ability of 0.5 mM to reduce affinity of hemoglobin for oxygen is assessed from 50% partial pressure of oxygen in intact red cells. An outline of the steps:
as §2

The species named for test [5] is Homo sapiens. The experiment in a line: Ability of 1 mM to reduce affinity of hemoglobin for oxygen is assessed from 50% partial pressure of oxygen in intact red cells. An outline of the steps:
as §2

Test [6] is filed under the species Homo sapiens. As to the kind of experiment: Ability of 0.5 mM to reduce affinity of hemoglobin for oxygen is assessed from 50% partial pressure of oxygen in membrane free hemoglobin solution. An outline of the steps: as §1
The species named for test [7] is Homo sapiens. As to the kind of experiment: Ability of 0.2 mM to reduce affinity of hemoglobin for oxygen is assessed from 50% partial pressure of oxygen in intact red cells. The method in brief: as §2
The species named for test [8] is Homo sapiens. As to the kind of experiment: Ability of 0.2 mM to reduce affinity of hemoglobin for oxygen is assessed from 50% partial pressure of oxygen in membrane free hemoglobin solution. An outline of the steps:
as §1

“And” between values parts separate entries of the source, which are not always exact repeats. Equal entries are not always repeated.

Hemoglobin HbA (Homo sapiens), sequence (P68871 2-147 partner limits assumed): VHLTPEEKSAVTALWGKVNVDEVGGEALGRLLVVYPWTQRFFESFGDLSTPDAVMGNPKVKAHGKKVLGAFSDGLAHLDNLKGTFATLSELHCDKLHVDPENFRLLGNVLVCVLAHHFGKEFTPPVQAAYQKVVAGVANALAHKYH
Hemoglobin HbA (Homo sapiens), sequence (P69905 2-142 limits assumed): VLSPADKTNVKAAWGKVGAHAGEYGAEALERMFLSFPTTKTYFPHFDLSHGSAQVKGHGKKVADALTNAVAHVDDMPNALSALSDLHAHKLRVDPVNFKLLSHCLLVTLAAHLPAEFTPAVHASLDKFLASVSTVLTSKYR

As to `CCOC(=O)Nc1ccc(NC(=O)Nc2ccc(OC(C)(C)C(=O)O)cc2)cc1`, the P50 stood at 10.5 mmHg in test [1] and 11.5 mmHg in test [3]. Besides, the Ratio in test [2] was 1.61 and 1.27.

On to `CC(C)(Oc1ccc(NC(=O)Nc2cc(F)cc(F)c2)cc1)C(=O)O`, for which the P50 in test [4] came out at 15 mmHg; in test [5], 21 mmHg; in test [6], 12.2 mmHg; in test [1] it was 15.2 mmHg. Further, the Ratio in test [2] was 1.99 [middle of 4 runs].

As to `CC(C)(Oc1ccc(NC(=O)Nc2ccc(O)cc2)cc1)C(=O)O`, the P50 is 11 mmHg in test [1] and 8.5 mmHg in test [3]. In addition, in test [2], the Ratio was 1.68 and 1.21.

Regarding `COc1ccc(NC(=O)Nc2ccc(OC(C)(C)C(=O)O)cc2)cc1OC`, the P50 in test [1] stood at 14.5 mmHg; in test [3] it was 8.5 mmHg. Further, the Ratio in test [2] is 2.07 and 1.

For the compound `Cc1cc(C)c(NC(=O)Nc2ccc(OC(C)(C)C(=O)O)cc2)c(C)c1`, the results for the P50 in test [1] and in test [3] were 6.5 mmHg and 12 mmHg, respectively. Further, in test [2], the Ratio was 1 and 1.26.

Consider `CC(C)(Oc1ccc(NC(=O)Nc2cc(Cl)cc(Cl)c2)cc1)C(=O)O`, for which the P50 came to 51 mmHg in test [4], 22.75 mmHg in test [7], 20.5 mmHg in test [8] and 44.5 mmHg in test [6]. Moreover, the Ratio in test [2] is 4.43 [middle of 4 runs].

Take `CC(C)(Oc1ccc(NC(=O)Nc2cccc(Cl)c2)cc1)C(=O)O`: the values for the P50 in test [1] and in test [3] were 22 mmHg and 17.75 mmHg, respectively. Besides, in test [2], the Ratio is 2.89 and 1.5.

On to `CC(C)(Oc1ccc(NC(=O)Nc2ccc(C=O)cc2)cc1)C(=O)O`, for which the figures for the P50 in test [1] and in test [3] were 15 mmHg and 20.5 mmHg, respectively. For the same compound, in test [2], the Ratio is 2.3 and 2.15.

`CC(C)(Oc1ccc(NC(=O)Nc2ccc(F)cc2)cc1)C(=O)O`: the P50 in test [1] was 18 mmHg; in test [3], 12.5 mmHg. Further, the Ratio in test [2] is 2 and 1.38.

With `CC(C)(Oc1ccc(NC(=O)Nc2cc(Cl)ccc2Cl)cc1)C(=O)O`, the P50 is 23.75 mmHg in test [4], 15.83 mmHg in test [7], 11.5 mmHg in test [8] and 18 mmHg in test [6]. Also, the Ratio in test [2] was 2.56 [middle of 4 runs].

On to `CC(C)(Oc1ccc(-c2ccccc2)cc1)C(=O)O`, for which the P50 in test [1] was found to be 7 mmHg; in test [3] it was 15.5 mmHg. In addition, the Ratio in test [2] was 1 and 1.63.

Regarding `CC(C)(Oc1ccc(CC(NC(=O)c2ccc(Cl)cc2)C(=O)O)cc1)C(=O)O` (stereo not given), the figures for the P50 in test [1] and in test [3] were 7.5 mmHg and 12 mmHg, respectively. Moreover, the Ratio in test [2] was 1.07 and 1.26.

Turning to `CC(C)(Oc1ccc(NC(=O)Nc2ccc(Cl)c(Cl)c2)cc1)C(=O)O`, the P50 in test [4] is 23.5 mmHg; in test [7] it was 15.5 mmHg; in test [8], 14.2 mmHg; in test [6], 28.5 mmHg. Also, the Ratio in test [2] is 2.29 [middle of 4 runs].

As for `CC(C)(Oc1ccc(NC(=O)Nc2ccc(Cl)cc2Cl)cc1)C(=O)O`, the P50 was determined as 21.25 mmHg in test [4], 14.75 mmHg in test [7], 9.75 mmHg in test [8] and 15.5 mmHg in test [6]. Besides, in test [2], the Ratio is 2.04 [middle of 4 runs].

As to `CC(C)(Oc1ccc(NC(=O)Nc2cccc(Cl)c2Cl)cc1)C(=O)O`, the P50 was 18.5 mmHg in test [7], 12.5 mmHg in test [8] and 16 mmHg in test [6]. The Ratio in test [2] is 2.46 [middle of 4 runs].

In the case of `CC(C)(Oc1ccc(NS(=O)(=O)Cc2ccccc2)cc1)C(=O)O`, the P50 is 9.16 mmHg in test [1] and 11.5 mmHg in test [3]. Moreover, the Ratio in test [2] was 1.34 and 1.64.

For `CC(C)(Oc1ccc(NC(=O)c2ccc(Cl)cc2)cc1)C(=O)O`, the P50 in test [5] is 37.5 mmHg and 19 mmHg; in test [6] it was 27 mmHg; in test [1], 39 mmHg. Also, in test [2], the Ratio is 5.35 [middle of 4 runs].

As for `COc1ccc(NC(=O)Nc2ccc(OC(C)(C)C(=O)O)cc2)cc1`, the P50 was 19 mmHg in test [1] and 12.5 mmHg in test [3]. Moreover, the Ratio in test [2] is 2.11 and 1.25.

Regarding `CC(C)(Oc1ccc(NC(=O)Nc2cc([N+](=O)[O-])ccc2Cl)cc1)C(=O)O`, the P50 in test [1] is 23.5 mmHg; in test [3] it was 40 mmHg. The Ratio in test [2] is 3.61 and 4.21.

Turning to `CC(C)(Oc1ccc(NC(=O)Nc2ccc(Cl)c([N+](=O)[O-])c2)cc1)C(=O)O`, the P50 in test [4] came out at 40 mmHg; in test [5], 52.5 mmHg; in test [6], 30 mmHg; in test [1], 43.5 mmHg. For the same compound, the Ratio in test [2] is 5.43 [middle of 4 runs].

Regarding `CC(C)(Oc1ccc(NC(=O)Nc2ccc(Cl)cc2)cc1)C(=O)O`, the P50 is 21.8 mmHg in test [1] and 19.5 mmHg in test [3]. Besides, in test [2], the Ratio was 2.7 and 1.64.

Turning to `CC(C)(Oc1ccc(NC(=O)CNC(=O)c2ccc(Cl)cc2)cc1)C(=O)O`, the P50 in test [1] was determined as 8.5 mmHg; in test [3], 12 mmHg. The Ratio in test [2] is 1.14 and 1.36.

With `O=C(O)COc1ccc(NC(=O)Nc2ccc(Cl)c(Cl)c2)cc1`, the P50 was found to be 13 mmHg in test [4], 11.5 mmHg in test [7], 8 mmHg in test [8] and 10 mmHg in test [6]. Also, the Ratio in test [2] was 1.14 [middle of 4 runs].

Regarding `CC(C)(Oc1ccc(NC(=N)Nc2ccc(Cl)cc2)cc1)C(=O)O`, the figures for the P50 in test [1] and in test [3] were 9 mmHg and 16 mmHg, respectively. In addition, the Ratio in test [2] was 1.14 and 1.39.

In the case of `CC(C)(Oc1ccc(NC(=O)Nc2ccccc2)cc1)C(=O)O`, the P50 in test [1] and in test [3] was 10 mmHg throughout. Also, the Ratio in test [2] was 1.42 and 1.05.

In the case of `Cc1ccc(NC(=O)Nc2ccc(OC(C)(C)C(=O)O)cc2)cc1`, the P50 in test [1] was 26 mmHg; in test [3], 15.5 mmHg. Further, the Ratio in test [2] is 2.88 and 1.72.

For the compound `CC(C)(Oc1ccc(NC(=O)Nc2ccc3c(c2)OCO3)cc1)C(=O)O`, the results for the P50 in test [5] and in test [1] were 9.5 mmHg and 14 mmHg, respectively. For the same compound, the Ratio in test [2] is 2.15 and 1.05.

Turning to `CC(C)(Oc1ccc(NC(=O)Nc2ccc(C(=O)O)cc2)cc1)C(=O)O`, the P50 in test [1] turned out to be 8 mmHg; in test [3] it was 9 mmHg. In test [2], the Ratio was 1.14 and 1.

In the case of `CC(=O)Oc1ccc(NC(=O)Nc2ccc(OC(C)(C)C(=O)O)cc2)cc1`, the P50 in test [1] came out at 11.5 mmHg; in test [3] it was 16 mmHg. Also, the Ratio in test [2] is 1.64 and 1.77.

`CC(C)(Oc1ccc(NC(=O)Nc2ccccc2Cl)cc1)C(=O)O`: the figures for the P50 in test [1] and in test [3] were 14.2 mmHg and 16.2 mmHg, respectively. The Ratio in test [2] was 1.75 and 1.42.

Turning to `Cc1ccc(NC(=O)Nc2ccc(OC(C)(C)C(=O)O)cc2)cc1C`, the P50 in test [4] worked out at 14.5 mmHg; in test [6], 16.5 mmHg; in test [1], 27.2 mmHg; in test [3], 18.5 mmHg. Further, the Ratio in test [2] is 2.53 [middle of 4 runs].

With `COc1cc(NC(=O)Nc2ccc(OC(C)(C)C(=O)O)cc2)cc(OC)c1OC`, the results for the P50 in test [1] and in test [3] were 11.5 mmHg and 9.5 mmHg, respectively. The Ratio in test [2] was 1.64 and 1.05.

Take `CC(C)(Oc1ccc(NC(=O)COc2ccc(Cl)cc2)cc1)C(=O)O`: the P50 in test [1] is 9.25 mmHg; in test [3] it was 17.5 mmHg. In addition, the Ratio in test [2] was 1.27 and 1.84.

For the compound `CC(C)(Oc1ccc(NC(=O)Nc2ccccc2O)cc1)C(=O)O`, the P50 in test [1] was 12.5 mmHg; in test [3], 10 mmHg. The Ratio in test [2] is 1.91 and 1.42.
